Screening results as filed in PubChem.
The list is not random: actives were taken first. Their share in the collection is about 2.9%.
Env fusion inh – inhibitors of HIV Env-mediated cell fusion; HeLa-JRFL Env/CEM21 cell fusion, luciferase; inhibition, % at 12.3 µM; actives 1.1% (n = 360,000);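 active means mean replicate inhibition score of at least 50 and every replicate individually at or above 50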
PAX8 reporter – PAX8 transcriptional activity inhibition | inhibition, % at 12.6 µM | RMG-I TPO-luciferase reporter, SteadyGlo, 24 h | actives 1.2% (n = 360,000);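 active means mean replicate inhibition at least 60% with every replicate also reaching 60%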;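 further: luciferase light reporting Pax8 driven TPO promoter activity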
CDK5 inh – blocks human CDK5/p35 kinase activity | Q00535+Q15078 | Recombinant CDK5/p35, ADP-Glo luminescence, 60 min | inhibition, % at 10 µM | actives 0.01% (n = 330,000) | AID 488839;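 active means highest replicate inhibition of at least 50% and at least 75% of replicates reaching 50%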
Target sequence (Q00535 whole entry, looked up): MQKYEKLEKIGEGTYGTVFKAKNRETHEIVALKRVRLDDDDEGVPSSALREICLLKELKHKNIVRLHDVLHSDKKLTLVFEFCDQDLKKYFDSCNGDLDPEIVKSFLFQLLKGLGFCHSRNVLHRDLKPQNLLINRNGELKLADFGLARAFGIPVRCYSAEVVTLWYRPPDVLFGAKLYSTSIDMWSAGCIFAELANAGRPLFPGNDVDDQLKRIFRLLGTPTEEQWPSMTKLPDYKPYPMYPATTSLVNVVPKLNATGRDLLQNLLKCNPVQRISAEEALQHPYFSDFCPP
Target sequence (Q15078 whole entry, looked up): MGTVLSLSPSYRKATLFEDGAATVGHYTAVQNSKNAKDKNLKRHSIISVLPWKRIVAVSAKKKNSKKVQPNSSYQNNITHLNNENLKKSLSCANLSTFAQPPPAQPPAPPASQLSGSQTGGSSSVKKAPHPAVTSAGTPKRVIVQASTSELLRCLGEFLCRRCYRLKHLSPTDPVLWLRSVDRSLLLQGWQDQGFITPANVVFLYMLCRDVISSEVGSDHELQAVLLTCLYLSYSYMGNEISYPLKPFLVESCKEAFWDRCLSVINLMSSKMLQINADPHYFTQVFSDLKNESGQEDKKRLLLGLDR
Cneo AK release – Cryptococcus neoformans lysis via adenylate kinase release. lysis activity, % at 15 µM. actives 0.2% (n = 360,000). C. neoformans lysis, adenylate kinase release luminescence, 4 h; normalised: neutral wells 0, clomiphene wells 100;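 active means mean lysis activity across replicates of at least 80%, whatever share of replicates individually reach that level; inactive means mean lysis activity below 80%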
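Test system: log-phase Cryptococcus neoformans yeast cells; Quantity: yeast cell density of 5 × 10^6 cells/mL; Buffer or medium: YPD; Doses: single compound concentration per well; Timing: 4 h at 37 °C static, read 1 h later; Measured by: AK luminescence; Read-out basis: lysis from increased AK signal; Control set: Clomiphene as positive control.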
dFosB act – enhances mouse delta FosB homodimer DNA binding; P13346; purified delta FosB, TAMRA-CDK5 oligo fluorescence polarization; percent of positive-control signal above neutral wells; activation, % at 25 µM; actives 0.99% (n = 340,000); AID 493131;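 active means mean activation above about 17%, with every replicate also reaching it, limit read from the data, passing the limit was not always enough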
GSIS activator – primary screen for activators of insulin secretion dependent on glucose, INS-1E cells, GLuc reporter luminescence. INS-1E GLuc reporter insulin secretion, 2-3 h. activation, % at 16.6 µM. actives 0.61% (n = 370,000). AID 743287;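 active means lowest replicate activation of at least 40%, so every replicate reaches that level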
A number is an active result; ! = not confirmed by another sample.

`CN(C)CC(=O)N1[C@@H](C#N)[C@H](c2ccc(-c3ccccc3F)cc2)[C@@H]1CO` gave Env fusion inh inactive, PAX8 reporter inactive, Cneo AK release inactive and GSIS activator inactive.
`COc1ccc(C(=O)CN2C(=O)c3ccccc3S2(=O)=O)cc1Br` gave Env fusion inh inactive, PAX8 reporter inactive, CDK5 inh inactive, Cneo AK release inactive, dFosB act inactive and GSIS activator inactive.
Screening O=C1[C@H](Cc2ccccc2)NCCCC[C@@H](c2ccc(Cl)cc2)N1Cc1ccc(Cl)cc1 returned Env fusion inh inactive, PAX8 reporter inactive, CDK5 inh inactive, Cneo AK release inactive, dFosB act inactive and GSIS activator inactive.
N=c1n(Cc2ccccc2)c2ccccc2n1CC(O)COc1ccc(Cl)cc1Cl (configuration not stated) was read as Env fusion inh inactive, PAX8 reporter 93, CDK5 inh inactive, dFosB act 30 and GSIS activator inactive.
`Cc1cc(C)cc(OCC(=O)Nc2ccc(N3CCCC3)cc2)c1` gave CDK5 inh inactive, Cneo AK release inactive and dFosB act 65.
Screening COc1ccc(-c2cc(C(=O)N3CCCCCC3)no2)cc1 returned Env fusion inh inactive, PAX8 reporter inactive, CDK5 inh inactive, Cneo AK release inactive, dFosB act inactive and GSIS activator inactive.
O=C1Nc2ccccc2N=C(c2ccc3c(c2)OCO3)C1N(C(=O)c1ccc2ccccc2c1)C1CC1 (configuration not stated) was read as Env fusion inh 56, PAX8 reporter inactive, Cneo AK release inactive and GSIS activator inactive.
COc1ccc(C[C@H]2CCc3cnnn3COC[C@@H](C)NC2=O)cc1 was read as GSIS activator inactive.
O=C1c2ccc(-c3nc4ccccc4o3)cc2C(=O)N1Cc1ccccc1 was read as Env fusion inh inactive, PAX8 reporter 63.6, CDK5 inh inactive, Cneo AK release inactive and dFosB act inactive.
For O=[N+]([O-])/C(=C\Nc1ccccc1)S(=O)(=O)c1ccccc1 the results were CDK5 inh inactive, Cneo AK release inactive, dFosB act inactive and GSIS activator 52.
Screening CC(=O)N1CC[C@@H]2[C@@H](CO)N(C)c3ccc(-c4cccc(F)c4)cc3[C@@H]21 returned PAX8 reporter inactive, Cneo AK release inactive and GSIS activator inactive.
C[C@@H]1CN([C@@H](C)CO)C(=O)c2cc(Br)cnc2O[C@H]1CN(C)C(=O)C1CC1 was read as Env fusion inh inactive, PAX8 reporter inactive, Cneo AK release inactive and GSIS activator 46!.
Cc1ccc(C)c(C(=O)CN2C(=O)c3ccccc3S2(=O)=O)c1 was read as CDK5 inh inactive, Cneo AK release inactive and dFosB act inactive.
`Cc1noc(C)c1S(=O)(=O)N(C)C[C@@H]1Oc2ccc(NS(=O)(=O)c3ccccc3)cc2CC(=O)N([C@H](C)CO)C[C@@H]1C` gave Env fusion inh inactive, PAX8 reporter inactive, Cneo AK release inactive and GSIS activator inactive.
C[C@@H]1CN([C@H](C)CO)C(=O)c2cc(/C=C/c3ccccc3)cnc2O[C@@H]1CN(C)C(=O)C1CC1 was read as PAX8 reporter 74 and GSIS activator inactive.
For N#C[C@H]1[C@@H](c2ccccc2-c2ccc(F)cc2)[C@@H](CO)N1C(=O)Cc1ccccc1 the results were PAX8 reporter inactive and GSIS activator inactive.
`Cc1c(C)c2c(OCC(=O)O)cc3c(c2oc1=O)CCC(C)(C)O3` gave Env fusion inh inactive, PAX8 reporter inactive, CDK5 inh inactive, Cneo AK release inactive, dFosB act inactive and GSIS activator 248.
For Cn1c(SCC(=O)N2CCN(c3ccccc3)CC2)nnc1-c1ccncc1 the results were CDK5 inh inactive, Cneo AK release inactive, dFosB act inactive and GSIS activator inactive.
`Cc1cc(Nc2ccc3c(c2)OCCO3)c2ccccc2n1` gave PAX8 reporter 88, CDK5 inh inactive, dFosB act inactive and GSIS activator inactive.
`O=C(NCc1ccc(F)cc1)[C@H]1C[C@H]2C(=O)N[C@@H](Cc3ccccc3)C(=O)N2[C@H]1c1ccc(O)cc1` gave Env fusion inh inactive, PAX8 reporter inactive and Cneo AK release inactive.
`Nc1ccc(S(=O)(=O)Nc2cnc3c(Cl)cccc3n2)cc1` gave PAX8 reporter 80.1, CDK5 inh inactive and dFosB act inactive.
COc1ccc(CN(C)C[C@H]2OCCCC[C@@H](C)Oc3ccc(NC(=O)Nc4c(C)noc4C)cc3C(=O)N([C@H](C)CO)C[C@@H]2C)cc1 was read as Env fusion inh inactive, PAX8 reporter inactive, Cneo AK release inactive and GSIS activator inactive.
CCNc1nc(NC(C)(C)C)nc(N(CC)n2cnnc2)n1 was read as Env fusion inh inactive, CDK5 inh inactive, Cneo AK release inactive and dFosB act inactive.
CCC(=O)Nc1ccc2c(c1)C(=O)N(C)[C@@H]1CC[C@@H](CC(=O)N[C@@H](C)c3ccccc3)O[C@H]1CO2 was read as Env fusion inh inactive, PAX8 reporter inactive, Cneo AK release inactive and GSIS activator inactive.
`O=C(C1CCN(S(=O)(=O)c2ccccc2)CC1)N1CCN(c2ccccc2)CC1` gave Env fusion inh 61, PAX8 reporter inactive, CDK5 inh inactive, Cneo AK release inactive, dFosB act inactive and GSIS activator inactive.
`C[C@@H]1CCCCO[C@@H](CN(C)C(=O)c2ccccc2)[C@@H](C)CN([C@@H](C)CO)C(=O)c2cc(N(C)C)ccc2O1` gave Env fusion inh inactive, PAX8 reporter inactive, Cneo AK release inactive and GSIS activator inactive.
Screening COC(=O)c1cccc(NC(=O)c2ccco2)c1 returned CDK5 inh inactive, Cneo AK release inactive and dFosB act inactive.
Screening O=C(C(Cc1ccccc1)NS(=O)(=O)c1cccc2cccnc12)N1CCc2ccccc21 (configuration not stated) returned Env fusion inh 55, PAX8 reporter inactive, CDK5 inh inactive, Cneo AK release inactive, dFosB act inactive and GSIS activator inactive.
Screening CCCCCCCn1c2c(c(=N)c3ccccc31)CCC2 returned Env fusion inh inactive, PAX8 reporter 100, CDK5 inh inactive, dFosB act inactive and GSIS activator inactive.
Screening CCOc1ccccc1N(CC(=O)Nc1ccc(S(=O)(=O)N2CCOCC2)cc1)S(=O)(=O)c1ccc(Cl)cc1 returned PAX8 reporter 62, CDK5 inh inactive, dFosB act inactive and GSIS activator inactive.
For COc1cccc(C#Cc2ccc3c(c2)O[C@H](CN(C)C(=O)c2ccccn2)[C@@H](C)CN([C@@H](C)CO)S3(=O)=O)c1 the results were Env fusion inh inactive, PAX8 reporter inactive, Cneo AK release inactive and GSIS activator inactive.
